≈ marks a conversion by molar mass, not a printed value. Calls of active or inactive are those of the source. The calls are words filed in the database; no cut-off is given here. Some results are limits rather than exact numbers.

For data set [1], the species on record is Homo sapiens. In words: Inhibition of Calcium channel (unknown origin) at 10 uM. In short, it runs like this: (§1)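 Single concentration of 10 μM in an 80-target panel of GPCRs, ion channels and transporters; percent inhibition recorded.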
Data set [2] has as its system Liver microsome. The data set can be described thus: Half life in rat liver microsomes in presence of NADPH. The format is ADME. In short, it runs like this:
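Rat liver microsomes with NADPH; half-life in minutes.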

Data set [3] is described as follows: Permeability of the compound from apical to basolateral direction in human Caco2 cells. In kind it is ADME, cell-based. The conditions noted are these: caco-2.
Data set [4] can be described thus: Chemical stability of the compound in PBS buffer at pH 7.4 after 48 hrs. The format is physicochemical. The conditions noted are these: read-out: Stability. In short, it runs like this:
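PBS buffer pH 7.4 for 48 h; percent compound remaining.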

The target in data set [5] is T1, 5-hydroxytryptamine receptor 2C (Homo sapiens) (UniProt P28335).
T1 sequence (whole entry): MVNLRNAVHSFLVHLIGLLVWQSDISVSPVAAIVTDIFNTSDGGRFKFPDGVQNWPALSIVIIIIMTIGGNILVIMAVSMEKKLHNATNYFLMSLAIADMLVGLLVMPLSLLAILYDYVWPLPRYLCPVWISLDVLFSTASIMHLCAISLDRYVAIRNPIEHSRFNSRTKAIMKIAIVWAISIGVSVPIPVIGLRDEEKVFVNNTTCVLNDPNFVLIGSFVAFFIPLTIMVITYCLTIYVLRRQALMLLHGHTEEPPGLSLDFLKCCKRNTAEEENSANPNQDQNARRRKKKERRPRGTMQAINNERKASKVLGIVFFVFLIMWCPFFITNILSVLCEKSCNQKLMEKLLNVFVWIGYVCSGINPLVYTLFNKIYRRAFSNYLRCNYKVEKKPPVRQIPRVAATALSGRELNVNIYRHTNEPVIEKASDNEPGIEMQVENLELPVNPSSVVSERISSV
In words: Inhibition of 5-HT2C (unknown origin) at 10 uM. In short, it runs like this:
as §1

Data set [6] can be described thus: Lipophilicity, log D of the compound at pH 7.4 by shake-flask method. The format is physicochemical. Conditions: buffer. In short, it runs like this:
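Log D at pH 7.4 by miniaturized (scaled-down) shake-flask method.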

Data set [7] has as its target T2, Adenosine receptor A3 (Homo sapiens) (UniProt P0DMS8).
T2 sequence (whole entry): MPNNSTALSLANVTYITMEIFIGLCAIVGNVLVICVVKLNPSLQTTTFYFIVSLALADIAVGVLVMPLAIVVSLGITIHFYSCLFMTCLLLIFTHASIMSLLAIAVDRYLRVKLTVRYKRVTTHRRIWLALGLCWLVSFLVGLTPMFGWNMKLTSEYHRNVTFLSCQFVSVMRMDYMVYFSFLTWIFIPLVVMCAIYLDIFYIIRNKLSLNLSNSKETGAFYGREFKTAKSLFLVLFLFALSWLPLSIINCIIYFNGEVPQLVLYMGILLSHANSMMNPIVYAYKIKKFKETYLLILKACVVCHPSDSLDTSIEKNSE
In words: Inhibition of adenosine A3 receptor (unknown origin) at 10 uM. The procedure, abridged: as §1

Data set [8] has as its target 5-hydroxytryptamine receptor 2B (Homo sapiens) (UniProt P41595). In words: Inhibition of 5-HT2B (unknown origin) at 10 uM. In short, it runs like this: as §1
Data set [9] in a line: Kinetic aqueous solubility of the compound in PBS at pH 7.4. Conditions: read-out: Kinetic_solubility. The format is physicochemical.
A short description of data set [10]: Cytotoxicity against human H1299 cells assessed as reduction in colony formation at 5 uM after 7 days. In kind it is functional. Conditions: NCI-H1299, 168 h, read-out: INH. The procedure, abridged: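 H1299 cells seeded at 200 cells/well, attached overnight, then exposed to 5 μM compound or equal volume DMSO. After 7 days, fixed with 20% methanol and stained with 0.1% crystal violet; percent survival scored versus DMSO control.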

Data set [11] addresses T3, Peroxisome proliferator-activated receptor gamma (Homo sapiens) (UniProt P37231).
T3 sequence (whole entry): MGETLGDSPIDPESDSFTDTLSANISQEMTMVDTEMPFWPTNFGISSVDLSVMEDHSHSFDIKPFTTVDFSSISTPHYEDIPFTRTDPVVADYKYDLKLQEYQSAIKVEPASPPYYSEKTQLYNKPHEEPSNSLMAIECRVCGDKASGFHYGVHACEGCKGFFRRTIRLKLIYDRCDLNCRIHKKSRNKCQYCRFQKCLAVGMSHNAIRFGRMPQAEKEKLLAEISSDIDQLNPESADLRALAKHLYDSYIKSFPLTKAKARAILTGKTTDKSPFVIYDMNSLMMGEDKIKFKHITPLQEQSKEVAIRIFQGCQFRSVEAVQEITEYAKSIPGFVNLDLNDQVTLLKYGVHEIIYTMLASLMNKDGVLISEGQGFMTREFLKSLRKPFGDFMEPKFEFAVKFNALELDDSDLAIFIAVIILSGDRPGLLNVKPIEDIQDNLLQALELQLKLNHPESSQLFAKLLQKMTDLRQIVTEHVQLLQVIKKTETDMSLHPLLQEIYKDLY
The data set can be described thus: Inhibition of PPARgamma (unknown origin) at 10 uM. In short, it runs like this:
as §1

Data set [12] is described as follows: Stability of the compound in mouse plasma after 2 hrs. The format is ADME, cell-free. Conditions: read-out: Stability. In short, it runs like this: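 Mouse plasma incubation for 2 h; percent compound remaining.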
Data set [13] concerns Liver. In words: Half life in mouse liver microsomes. The format is ADME. In short, it runs like this: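 Incubated with mouse liver microsomes in the presence of NADPH, run by a contract lab; read-out is the half-life (T1/2) in minutes.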
Data set [14] has as its system Liver microsome. The data set can be described thus: Half life in human liver microsomes. The format is ADME. In short, it runs like this:
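Human liver microsomes in the presence of NADPH; half-life (min).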

In data set [15] the target is Melatonin receptor type 1A (Homo sapiens) (UniProt P48039). In words: Inhibition of MT1 (unknown origin) at 10 uM. The procedure, abridged:
as §1

Data set [16] addresses 5-hydroxytryptamine receptor 2A (Homo sapiens) (UniProt P28223). The data set can be described thus: Inhibition of 5-HT2A (unknown origin) at 10 uM. In short, it runs like this: as §1
For data set [17], the target named is T4, Ubiquitin carboxyl-terminal hydrolase 1/WD repeat-containing protein 48 (Homo sapiens, UniProt O94782+Q8TAF3). In words: Inhibition of human USP1/UAF1 using ubiquitin-rhodamine110 substrate by fluorescence assay.
Data set [18] deals with T4, Ubiquitin carboxyl-terminal hydrolase 1/WD repeat-containing protein 48. In words: Inhibition of human USP1/UAF1 in human H1299 cells assessed as reduction in colony formation up to 25 uM after 7 days. In kind it is cell-based.
Data set [19] addresses Ubiquitin carboxyl-terminal hydrolase 1/WD repeat-containing protein 48 (Homo sapiens, UniProt O94782). In words: Inhibition of human USP1/UAF1 using ubiquitin-rhodamine110 substrate by fluorescence assay.
The target of data set [20] is T4, Ubiquitin carboxyl-terminal hydrolase 1/WD repeat-containing protein 48. The data set can be described thus: Inhibition of human USP1/UAF1 in human […] cells assessed as increase in Ub-PCNA measured at 1 uM after 4 hrs by Western blotting analysis. The format is cell-based.
Data set [21] has the same target. The data set can be described thus: Inhibition of human USP1/UAF1 in human […] cells assessed as increase in Ub-PCNA measured after 4 hrs by Western blotting analysis. The format is cell-based.

Ubiquitin carboxyl-terminal hydrolase 1/WD repeat-containing protein 48 (Homo sapiens, UniProt O94782), sequence (O94782 whole entry): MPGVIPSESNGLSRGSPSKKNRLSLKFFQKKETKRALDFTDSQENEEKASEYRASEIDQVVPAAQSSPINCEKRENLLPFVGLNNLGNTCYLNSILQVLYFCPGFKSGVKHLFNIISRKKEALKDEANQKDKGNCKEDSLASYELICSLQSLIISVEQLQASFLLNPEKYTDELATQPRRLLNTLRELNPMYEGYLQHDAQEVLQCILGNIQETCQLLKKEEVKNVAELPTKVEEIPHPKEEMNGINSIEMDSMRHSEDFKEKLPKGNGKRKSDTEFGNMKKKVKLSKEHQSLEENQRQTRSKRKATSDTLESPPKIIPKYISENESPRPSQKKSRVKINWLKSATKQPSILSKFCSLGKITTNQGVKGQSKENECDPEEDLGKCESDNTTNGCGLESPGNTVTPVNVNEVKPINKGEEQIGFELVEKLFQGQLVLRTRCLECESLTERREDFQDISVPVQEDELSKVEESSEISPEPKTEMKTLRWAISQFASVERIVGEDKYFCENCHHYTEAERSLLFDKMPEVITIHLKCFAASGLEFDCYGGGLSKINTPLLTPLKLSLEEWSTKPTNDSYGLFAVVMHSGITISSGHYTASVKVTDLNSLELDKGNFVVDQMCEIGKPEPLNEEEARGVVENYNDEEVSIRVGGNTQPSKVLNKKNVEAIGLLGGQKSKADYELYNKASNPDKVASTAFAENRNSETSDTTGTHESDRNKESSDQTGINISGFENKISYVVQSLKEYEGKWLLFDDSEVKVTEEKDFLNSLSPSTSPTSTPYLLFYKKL
Ubiquitin carboxyl-terminal hydrolase 1/WD repeat-containing protein 48 (Homo sapiens, UniProt O94782), sequence (Q8TAF3 whole entry, further chain): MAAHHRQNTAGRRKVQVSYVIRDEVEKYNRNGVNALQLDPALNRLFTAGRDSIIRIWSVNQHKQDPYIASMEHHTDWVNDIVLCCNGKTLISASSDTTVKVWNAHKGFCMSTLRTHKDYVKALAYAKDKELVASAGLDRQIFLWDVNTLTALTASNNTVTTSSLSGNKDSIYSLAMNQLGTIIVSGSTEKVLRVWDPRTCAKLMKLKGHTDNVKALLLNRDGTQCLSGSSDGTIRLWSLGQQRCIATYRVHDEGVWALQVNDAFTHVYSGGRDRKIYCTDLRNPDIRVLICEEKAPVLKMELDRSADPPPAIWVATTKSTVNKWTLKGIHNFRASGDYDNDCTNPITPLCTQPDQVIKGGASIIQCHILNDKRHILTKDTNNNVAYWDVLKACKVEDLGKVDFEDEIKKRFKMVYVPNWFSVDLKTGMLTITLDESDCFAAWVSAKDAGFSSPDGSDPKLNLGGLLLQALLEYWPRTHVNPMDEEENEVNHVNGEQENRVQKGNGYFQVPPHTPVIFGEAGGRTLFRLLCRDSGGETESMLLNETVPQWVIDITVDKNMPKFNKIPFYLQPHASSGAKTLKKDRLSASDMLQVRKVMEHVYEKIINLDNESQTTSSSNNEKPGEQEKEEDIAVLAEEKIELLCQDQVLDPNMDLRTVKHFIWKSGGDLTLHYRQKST
5-hydroxytryptamine receptor 2A (Homo sapiens), sequence (P28223 whole entry): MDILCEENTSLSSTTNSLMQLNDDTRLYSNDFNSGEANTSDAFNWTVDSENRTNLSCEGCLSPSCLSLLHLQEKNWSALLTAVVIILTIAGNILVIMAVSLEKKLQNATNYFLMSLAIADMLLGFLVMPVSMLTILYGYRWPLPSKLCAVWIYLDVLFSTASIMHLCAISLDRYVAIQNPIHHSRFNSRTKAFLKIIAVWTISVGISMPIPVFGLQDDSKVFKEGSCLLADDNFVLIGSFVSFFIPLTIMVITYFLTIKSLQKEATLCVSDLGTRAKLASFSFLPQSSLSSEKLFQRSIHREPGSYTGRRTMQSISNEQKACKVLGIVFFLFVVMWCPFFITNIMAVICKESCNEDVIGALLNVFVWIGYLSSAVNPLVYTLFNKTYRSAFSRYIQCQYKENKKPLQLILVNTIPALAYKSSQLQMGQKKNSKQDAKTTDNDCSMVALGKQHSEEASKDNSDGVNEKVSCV
5-hydroxytryptamine receptor 2B (Homo sapiens), sequence (P41595 whole entry): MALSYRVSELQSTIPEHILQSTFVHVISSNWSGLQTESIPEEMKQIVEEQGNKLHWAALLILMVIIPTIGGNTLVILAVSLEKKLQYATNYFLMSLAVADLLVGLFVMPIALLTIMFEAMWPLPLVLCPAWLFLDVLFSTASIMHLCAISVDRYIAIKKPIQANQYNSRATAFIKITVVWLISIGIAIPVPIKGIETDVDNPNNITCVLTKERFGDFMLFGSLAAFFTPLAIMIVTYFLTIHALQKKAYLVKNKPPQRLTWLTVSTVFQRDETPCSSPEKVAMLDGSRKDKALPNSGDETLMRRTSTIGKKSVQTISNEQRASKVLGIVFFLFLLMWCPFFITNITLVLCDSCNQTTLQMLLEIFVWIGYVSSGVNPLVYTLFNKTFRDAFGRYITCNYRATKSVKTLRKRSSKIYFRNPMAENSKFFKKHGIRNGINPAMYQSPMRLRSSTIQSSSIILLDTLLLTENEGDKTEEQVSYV
Melatonin receptor type 1A (Homo sapiens), sequence (P48039 whole entry): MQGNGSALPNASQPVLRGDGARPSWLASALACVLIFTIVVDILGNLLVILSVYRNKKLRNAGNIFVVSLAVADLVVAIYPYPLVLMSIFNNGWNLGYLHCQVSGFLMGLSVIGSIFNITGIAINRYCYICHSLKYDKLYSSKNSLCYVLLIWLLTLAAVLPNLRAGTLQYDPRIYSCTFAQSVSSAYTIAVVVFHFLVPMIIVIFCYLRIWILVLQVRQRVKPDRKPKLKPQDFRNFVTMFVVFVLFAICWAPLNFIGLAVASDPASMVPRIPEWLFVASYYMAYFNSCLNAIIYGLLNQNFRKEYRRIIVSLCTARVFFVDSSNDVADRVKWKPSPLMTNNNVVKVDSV
T4 sequence (O94782 whole entry): as the sequence (O94782 whole entry) above
T4 sequence (Q8TAF3 whole entry): as the sequence (Q8TAF3 whole entry, further chain) above

On to `Cc1cnc(-c2ccccc2C(C)C)nc1NCc1ccc(-n2ccnn2)cc1`, for which the inhibition in data set [1], in data set [5], in data set [7], in data set [8], in data set [11] and in data set [15] was more than 50% throughout. In addition, the inhibition in data set [16] was more than 50%. Moreover, the results for the t1/2 in data set [2], in data set [13] and in data set [14] were 15 min, 15 min and 26 min, respectively. Further, the Papp in data set [3] was determined as 22.98 ×10⁻⁶ cm/s. Moreover, in data set [4], the remaining at 48 h was determined as 99%. The compound further yielded a logD in [6] of 1.97. Moreover, the solubility kinetic in [9] was determined as 86 µM (≈ 33.1 µg/mL). The inhibition at 5 µM in data set [10] was more than 70%. Further, the remaining at 2 h in data set [12] was determined as 99%.

`Cc1cnc(-c2ccccc2C2COC2)nc1NCc1ccc(-n2ccnn2)cc1`: the t1/2 in [2] is more than 30 min. Further, in data set [17], the IC50 entry is “Not Active”. In data set [18], the inhibition entry is “inactive”.

For the compound `Cc1cnc(-c2ccccc2C(C)C)nc1NCC1CCN(c2cccnc2)CC1`, in [19], the IC50 is 0.08 µM. Moreover, in data set [20], the result was Active. The inhibition at 5 µM in [10] is more than 70%. Moreover, the inhibition result in data set [21] is “Dose-dependent effect”.

With `FC(F)(F)c1ccccc1-c1nc(NCc2cccs2)c2ccccc2n1`, in data set [19], half-maximal inhibition (IC50) required 7.9 µM. Also, in [21], the inhibition entry is “Dose-dependent effect”.

The values above are taken from ChEMBL document CHEMBL3352044, “Synthesis and structure-activity relationship studies of N-benzyl-2-phenylpyrimidin-4-amine derivatives as potent USP1/UAF1 deubiquitinase inhibitors with anticancer activity against nonsmall cell lung cancer” (J Med Chem, 2014).
